# Measured values taken from ChEMBL document CHEMBL4043186, “Design, synthesis, anti-inflammatory activity, and molecular docking studies of perimidine derivatives containing triazole” (Bioorg Med Chem Lett, 2017).
# Columns and labels:
# RAW264.7 [1] = experiment: Cytotoxicity against mouse RAW264.7 cells assessed as reduction in cell viability at 50 ug/ml after 24 hrs by MTT assay; assay type: cell-based; conditions: raw264.7, 24 h
# Mus musculus [2] = experiment: Antiinflammatory activity in Kunming mouse assessed as inhibition of xylene-induced ear edema at 50 mg/kg, ip pretreated for 30 mins followed by xylene challenge measured after 30 mins relative to control; assay type: functional
# Procedure, shortened: (§1)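 Xylene-induced ear edema in mice. Compounds were given i.p. at 12.5, 25 or 50 mg/kg. Ibuprofen and indomethacin at 50 mg/kg served as reference drugs. Ear edema weight (mg) is reported as mean ± S.D., and percent inhibition is calculated against the untreated control group.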
# RAW264.7 [3] = experiment: Cytotoxicity against mouse RAW264.7 cells assessed as reduction in cell viability at 50 ug/ml preincubated for 24 hrs followed by LPS induction measured after 18 hrs by MTT assay; assay type: cell-based; conditions: raw264.7, 18 h
# Mus musculus [4] = experiment: Antiinflammatory activity in Kunming mouse assessed as inhibition of xylene-induced ear edema at 25 mg/kg, ip pretreated for 30 mins followed by xylene challenge measured after 30 mins relative to control; assay type: functional; procedure, shortened: as §1
# RAW264.7 [5] = experiment: Antiinflammatory activity against mouse RAW264.7 cells assessed as decrease in LPS-stimulated TNFalpa release after 24 hrs by ELISA; assay type: functional, cell-based
# Procedure, shortened: (§2)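 Mouse RAW 264.7 macrophages were stimulated with LPS in the presence of compound, tested at […]. TNF-α and IL-6 were measured in the culture supernatants by ELISA. Cytokine content is expressed as fold of the control group, with control set at 100%. Values are mean ± S.D. of triplicate experiments.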
# Mus musculus [6] = experiment: Antiinflammatory activity in Kunming mouse assessed as inhibition of xylene-induced ear edema at 12.5 mg/kg, ip pretreated for 30 mins followed by xylene challenge measured after 30 mins relative to control; assay type: functional; procedure, shortened: as §1
# RAW264.7 [7] = experiment: Antiinflammatory activity against mouse RAW264.7 cells assessed as decrease in LPS-stimulated IL-6 release after 24 hrs by ELISA; assay type: functional, cell-based; procedure, shortened: as §2
# RAW264.7 [8] = experiment: Antiinflammatory activity against mouse RAW264.7 cells assessed as LPS-stimulated TNFalpa release at 50 ug/ml after 24 hrs by ELISA relative to LPS-treated control; assay type: functional; procedure, shortened: as §2
# Mus musculus [9] = species on record: Mus musculus; experiment: Inhibition of NFkappaB in mouse RAW264.7 cells assessed as decrease in LPS-induced degradation of IkappaB preincubated for 24 hrs followed by LPS-stimulation measured after 24 hrs by Western blot method; assay type: cell-based
# Procedure, shortened: (§3)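 NF-κB activation in LPS-stimulated RAW 264.7 cells was assessed by western blot of phosphorylated p65 and IκB levels. Data are means ± SD, compared with the control and LPS groups.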
# Mus musculus [10] = species on record: Mus musculus; experiment: Inhibition of LPS-induced NFkappaB activation in mouse RAW264.7 cells assessed as reduction p65 phosphorylation at 12.5 to 50 ug/ml preincubated for 24 hrs followed by LPS-stimulation measured after 24 hrs by Western blot method; assay type: cell-based; procedure, shortened: as §3
# RAW264.7 [11] = experiment: Antiinflammatory activity against mouse RAW264.7 cells assessed as LPS-stimulated IL6 release at 12.5 ug/ml after 24 hrs by ELISA relative to LPS-treated control; assay type: functional; procedure, shortened: as §2
# [12] = molecular target: MAP kinase p38 (Mus musculus) (UniProt P47811+O08911+Q9WUI1+Q9Z1B7); experiment: Inhibition of p38 phosphorylation in mouse RAW264.7 cells incubated for 24 hrs followed by LPS-stimulation measured after 24 hrs by Western blot method; assay type: cell-based
# Procedure, shortened: (§4)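 MAPK protein levels were determined by western blot in LPS-stimulated mouse RAW 264.7 cells. Data are means ± SD, compared with the control and LPS groups.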
# RAW264.7 [13] = experiment: Antiinflammatory activity against mouse RAW264.7 cells assessed as LPS-stimulated IL6 release at 25 ug/ml after 24 hrs by ELISA relative to LPS-treated control; assay type: functional; procedure, shortened: as §2
# RAW264.7 [14] = experiment: Antiinflammatory activity against mouse RAW264.7 cells assessed as LPS-stimulated IL6 release at 50 ug/ml after 24 hrs by ELISA relative to LPS-treated control; assay type: functional; procedure, shortened: as §2
# [15] = molecular target: Mitogen-activated protein kinase 3 (Mus musculus) (UniProt Q63844); experiment: Inhibition of ERK phosphorylation in mouse RAW264.7 cells incubated for 24 hrs followed by LPS-stimulation measured after 24 hrs by Western blot method; assay type: cell-based; procedure, shortened: as §4
# Chain of Mitogen-activated protein kinase 3 (Mus musculus) (Q63844 whole entry): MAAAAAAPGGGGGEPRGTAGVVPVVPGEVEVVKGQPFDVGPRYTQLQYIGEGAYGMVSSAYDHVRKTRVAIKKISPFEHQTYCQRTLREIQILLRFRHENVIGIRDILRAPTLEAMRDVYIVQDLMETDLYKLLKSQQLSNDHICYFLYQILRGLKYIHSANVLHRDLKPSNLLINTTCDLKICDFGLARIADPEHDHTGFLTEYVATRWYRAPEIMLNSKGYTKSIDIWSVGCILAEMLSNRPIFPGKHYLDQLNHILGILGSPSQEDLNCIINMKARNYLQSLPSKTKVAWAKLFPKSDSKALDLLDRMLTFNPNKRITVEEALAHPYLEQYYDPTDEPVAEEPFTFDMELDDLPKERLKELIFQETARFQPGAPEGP
# [16] = molecular target: T1, Prostaglandin G/H synthase 2 (Homo sapiens) (UniProt P35354); experiment: Inhibition of COX-2 (unknown origin) assessed as protein/GADPH ratio at 50 ug/ml relative to control; design: scale not given: the % may be the effect or the level left
# T1 sequence (whole entry): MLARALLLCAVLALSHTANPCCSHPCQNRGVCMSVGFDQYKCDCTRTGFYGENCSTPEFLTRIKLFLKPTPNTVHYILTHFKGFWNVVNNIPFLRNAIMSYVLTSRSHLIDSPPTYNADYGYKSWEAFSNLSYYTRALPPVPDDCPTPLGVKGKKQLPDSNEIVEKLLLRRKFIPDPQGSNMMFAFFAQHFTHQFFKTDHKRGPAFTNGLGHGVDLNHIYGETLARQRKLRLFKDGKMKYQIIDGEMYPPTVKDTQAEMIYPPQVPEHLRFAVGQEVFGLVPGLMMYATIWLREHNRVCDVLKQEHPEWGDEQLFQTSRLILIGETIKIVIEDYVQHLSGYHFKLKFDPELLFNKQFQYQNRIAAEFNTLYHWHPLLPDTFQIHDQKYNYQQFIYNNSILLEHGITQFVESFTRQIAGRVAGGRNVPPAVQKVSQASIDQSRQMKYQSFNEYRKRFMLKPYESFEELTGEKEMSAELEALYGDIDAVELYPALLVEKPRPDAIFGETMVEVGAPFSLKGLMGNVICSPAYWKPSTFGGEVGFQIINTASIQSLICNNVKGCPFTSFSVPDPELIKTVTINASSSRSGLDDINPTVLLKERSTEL
SMILES,Activity (RAW264.7 [1]),Activity (RAW264.7 [3]),other results
FC(F)(F)c1ccc(Cn2c3cccc4cccc(c43)n3cnnc23)cc1,Toxic,–,–
CCCn1c2cccc3cccc(c32)n2cnnc12,Toxic,–,–
Clc1ccc(Cn2c3cccc4cccc(c43)n3cnnc23)cc1,Toxic,–,–
CCCCCCCCCCn1c2cccc3cccc(c32)n2cnnc12,Toxic,–,–
CC(C)Cc1ccc(C(C)C(=O)O)cc1 (configuration not stated) [IBUPROFEN],–,–,inhibition in vivo at 50 mg/kg (Mus musculus [2]): 28.1%
Clc1cccc(Cn2c3cccc4cccc(c43)n3cnnc23)c1,Toxic,Toxic,–
COc1ccc2c(c1)c(CC(=O)O)c(C)n2C(=O)c1ccc(Cl)cc1 [INDOMETHACIN],–,–,inhibition in vivo at 50 mg/kg (Mus musculus [2]): 49.4%
Cc1ccc(Cn2c3cccc4cccc(c43)n3cnnc23)cc1,Toxic,–,–
Clc1cccc(Cl)c1Cn1c2cccc3cccc(c32)n2cnnc12,Non-Toxic,Non-Toxic,–
Fc1ccc(Cn2c3cccc4cccc(c43)n3cnnc23)cc1,Non-Toxic,Non-Toxic,–
CCCCCCCCn1c2cccc3cccc(c32)n2cnnc12,Toxic,Toxic,–
Cc1cccc(Cn2c3cccc4cccc(c43)n3cnnc23)c1,Non-Toxic,Non-Toxic,inhibition in vivo at 25 mg/kg (Mus musculus [4]): 29.8%; inhibition in vivo at 50 mg/kg (Mus musculus [2]): 42.9%; Activity (RAW264.7 [5]): Dose-dependent effect; inhibition in vivo at 12.5 mg/kg (Mus musculus [6]): 15.7%; Activity (RAW264.7 [7]): Dose-dependent effect; Activity (RAW264.7 [8]): 146.24%
Clc1ccc(Cn2c3cccc4cccc(c43)n3cnnc23)c(Cl)c1,Non-Toxic,Non-Toxic,–
Clc1ccccc1Cn1c2cccc3cccc(c32)n2cnnc12,Non-Toxic,Non-Toxic,–
CCCCn1c2cccc3cccc(c32)n2cnnc12,Toxic,Toxic,–
CCCCCn1c2cccc3cccc(c32)n2cnnc12,–,Non-Toxic,–
Fc1cccc(Cn2c3cccc4cccc(c43)n3cnnc23)c1,Non-Toxic,Non-Toxic,–
c1ccc(Cn2c3cccc4cccc(c43)n3cnnc23)cc1,Non-Toxic,Non-Toxic,–
Fc1ccccc1Cn1c2cccc3cccc(c32)n2cnnc12,Non-Toxic,Non-Toxic,inhibition in vivo at 25 mg/kg (Mus musculus [4]): 35%; inhibition (Mus musculus [9]): Dose-dependent effect; inhibition in vivo at 50 mg/kg (Mus musculus [2]): 49.3%; inhibition (Mus musculus [10]): Dose-dependent effect; Activity (RAW264.7 [11]): 71.8%; inhibition [12]: Dose-dependent effect; Activity (RAW264.7 [13]): 68.23%; Activity (RAW264.7 [5]): Dose-dependent effect; Activity (RAW264.7 [14]): 47.21%; inhibition in vivo at 12.5 mg/kg (Mus musculus [6]): 17.2%; Activity (RAW264.7 [7]): Dose-dependent effect; Activity (RAW264.7 [8]): 124.87%; inhibition [15]: Dose-dependent effect; Activity [16]: 45.2%
CCCCCCCCCn1c2cccc3cccc(c32)n2cnnc12,Toxic,–,–
CCCCCCn1c2cccc3cccc(c32)n2cnnc12,Toxic,–,–
